# The source made the active and inactive calls. No cut-off for these calls is given here.
# Columns and labels:
# A-375 [1] = assay: Cell cycle arrest in human A-375 cells assessed as accumulation at G2-phase at 25 uM measured after 24 hrs by […] (reference value: 9.14 to 10.5%); assay type: functional
# HFF = assay: Cytotoxicity against HFF assessed as inhibition of cell proliferation by MTS assay; assay type: cell-based, Homo sapiens; settings: Homo sapiens, HFF; read-out: IC50
# [2] = target: T1, Signal transducer and activator of transcription 3 (Homo sapiens, UniProt P40763); assay: Inhibition of STAT3 phosphorylation at S727 residue in human SB-590885-resistant 451Lu cells measured after 12 hrs by Western blot analysis; settings: dose 10-25 µM
# T1 sequence (P40763 whole entry): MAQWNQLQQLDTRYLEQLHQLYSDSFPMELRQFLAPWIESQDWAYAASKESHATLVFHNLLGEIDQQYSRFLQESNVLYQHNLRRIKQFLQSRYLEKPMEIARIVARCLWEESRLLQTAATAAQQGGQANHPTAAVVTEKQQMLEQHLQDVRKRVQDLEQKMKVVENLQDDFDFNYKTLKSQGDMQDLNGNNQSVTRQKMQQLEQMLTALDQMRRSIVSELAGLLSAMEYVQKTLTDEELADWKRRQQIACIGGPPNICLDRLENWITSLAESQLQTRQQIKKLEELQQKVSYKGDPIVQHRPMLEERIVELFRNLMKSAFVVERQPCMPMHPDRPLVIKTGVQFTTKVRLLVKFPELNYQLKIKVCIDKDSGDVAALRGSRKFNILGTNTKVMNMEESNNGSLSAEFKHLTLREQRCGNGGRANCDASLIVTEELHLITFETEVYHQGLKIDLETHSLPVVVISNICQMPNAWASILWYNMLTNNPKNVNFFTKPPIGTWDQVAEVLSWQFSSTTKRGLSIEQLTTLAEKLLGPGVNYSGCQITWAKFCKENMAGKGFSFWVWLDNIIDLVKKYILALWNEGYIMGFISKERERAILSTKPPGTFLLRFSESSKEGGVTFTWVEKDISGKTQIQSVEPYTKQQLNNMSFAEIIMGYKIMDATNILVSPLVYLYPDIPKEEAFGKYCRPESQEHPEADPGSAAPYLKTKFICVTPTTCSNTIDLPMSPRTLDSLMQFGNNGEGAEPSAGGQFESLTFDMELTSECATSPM
# Method in brief: (§1)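 451 Lu and MEL 1617 pairs, sensitive and resistant; resistant lines maintained in RPMI with 1 µM PLX4720. Treated with 10 and 25 µM for 12 h versus DMSO. Lysates (60 µg protein, 10% SDS-PAGE) immunoblotted for Ser727- and Tyr705-phospho-STAT3, total STAT3, total PAX3, with actin.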
# [3] = target: T1, Signal transducer and activator of transcription 3; assay: Inhibition of STAT3 in human SB-590885-sensitive 451Lu cells assessed as reduction in PAX3 expression measured after 12 hrs by Western blot analysis; settings: dose 10-25 µM; method in brief: as §1
# [4] = target: Mitogen-activated protein kinase; ERK1/ERK2 (Homo sapiens) (UniProt P27361+P28482); assay: Inhibition of ERK1/2 phosphorylation in human A-375 cells at 5 to 50 uM after 12 hrs by Western blotting analysis; assay type: cell-based; settings: dose 5-50 µM
# Chain of Mitogen-activated protein kinase; ERK1/ERK2 (Homo sapiens) (P27361 whole entry, looked up): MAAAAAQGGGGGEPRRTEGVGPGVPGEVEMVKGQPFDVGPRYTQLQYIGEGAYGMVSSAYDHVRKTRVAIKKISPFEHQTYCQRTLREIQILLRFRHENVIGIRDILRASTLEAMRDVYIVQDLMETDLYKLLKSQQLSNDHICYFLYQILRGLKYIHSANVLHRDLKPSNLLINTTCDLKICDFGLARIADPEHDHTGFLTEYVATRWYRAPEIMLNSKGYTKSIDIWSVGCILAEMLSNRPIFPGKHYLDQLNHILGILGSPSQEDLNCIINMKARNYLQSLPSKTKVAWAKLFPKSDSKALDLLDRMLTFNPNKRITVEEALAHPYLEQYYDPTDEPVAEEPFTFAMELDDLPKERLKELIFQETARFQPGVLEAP
# Chain of Mitogen-activated protein kinase; ERK1/ERK2 (Homo sapiens) (P28482 whole entry, looked up): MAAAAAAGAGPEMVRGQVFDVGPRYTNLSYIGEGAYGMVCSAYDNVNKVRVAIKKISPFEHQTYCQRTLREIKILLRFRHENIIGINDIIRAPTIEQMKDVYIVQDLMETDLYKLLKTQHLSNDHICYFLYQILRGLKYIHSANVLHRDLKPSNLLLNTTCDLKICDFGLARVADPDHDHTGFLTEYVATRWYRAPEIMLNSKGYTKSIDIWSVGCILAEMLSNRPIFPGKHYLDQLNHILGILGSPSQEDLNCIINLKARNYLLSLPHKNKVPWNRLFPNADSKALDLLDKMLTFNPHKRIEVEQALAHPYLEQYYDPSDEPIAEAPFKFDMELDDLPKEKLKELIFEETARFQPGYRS
# [5] = Drug metabolism in pH 7.4 phosphate buffer assessed as nitric oxide release at 100 uM measured after 2 hrs by Griess reagent based colorimetric method
# Method in brief: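 Compound at 100 µM was held at room temperature in pH 7.4 phosphate buffer with 5 mM DTT and 2% DMSO for 2 or 48 h. Griess reagent was added, and after 30 min absorbance was read at 548 nm. NO release (mol NO/mol compound) was derived from a sodium nitrite calibration curve.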
# A-375 [6] = assay: Cytotoxicity against human A-375 cells assessed as inhibition of cell proliferation measured after 48 hrs by MTS assay; assay type: functional, cell-based; settings: A-375, 48 h
# Method in brief: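 Cells were exposed to a dose range of inhibitor for 48 h, and viability was read by MTS assay in triplicate. GI50 was taken as the concentration giving 50% growth inhibition, averaged from three independent experiments. A375 was cultured in RPMI-1640 with Glutamax. A549 and NCI-H157 were kept in RPMI-1640, and MIA PaCa-2 and U87-MG in DMEM.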
# [7] = Antiproliferative activity against human SB-590885-sensitive 451Lu cells assessed as reduction in cell viability measured after 48 hrs by MTS assay; assay type: functional
# Method in brief: (§2)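 Melanoma lines were grown in RPMI-1640 with Glutamax at 37 °C and 5% CO2. The resistant 451 Lu-R and MEL 1617-R sublines were maintained with 1 µM PLX4720. Cells were incubated with vehicle or inhibitor over a dose range, and viability was read by MTS assay in triplicate.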
# [8] = target: Signal transducer and activator of transcription 6 (Homo sapiens) (UniProt P42226); assay: Inhibition of STAT6 phosphorylation at Y641 residues in human A-375 cells at 50 uM after 20 hrs by Western blotting analysis; assay type: cell-based
# Chain of Signal transducer and activator of transcription 6 (Homo sapiens) (P42226 whole entry): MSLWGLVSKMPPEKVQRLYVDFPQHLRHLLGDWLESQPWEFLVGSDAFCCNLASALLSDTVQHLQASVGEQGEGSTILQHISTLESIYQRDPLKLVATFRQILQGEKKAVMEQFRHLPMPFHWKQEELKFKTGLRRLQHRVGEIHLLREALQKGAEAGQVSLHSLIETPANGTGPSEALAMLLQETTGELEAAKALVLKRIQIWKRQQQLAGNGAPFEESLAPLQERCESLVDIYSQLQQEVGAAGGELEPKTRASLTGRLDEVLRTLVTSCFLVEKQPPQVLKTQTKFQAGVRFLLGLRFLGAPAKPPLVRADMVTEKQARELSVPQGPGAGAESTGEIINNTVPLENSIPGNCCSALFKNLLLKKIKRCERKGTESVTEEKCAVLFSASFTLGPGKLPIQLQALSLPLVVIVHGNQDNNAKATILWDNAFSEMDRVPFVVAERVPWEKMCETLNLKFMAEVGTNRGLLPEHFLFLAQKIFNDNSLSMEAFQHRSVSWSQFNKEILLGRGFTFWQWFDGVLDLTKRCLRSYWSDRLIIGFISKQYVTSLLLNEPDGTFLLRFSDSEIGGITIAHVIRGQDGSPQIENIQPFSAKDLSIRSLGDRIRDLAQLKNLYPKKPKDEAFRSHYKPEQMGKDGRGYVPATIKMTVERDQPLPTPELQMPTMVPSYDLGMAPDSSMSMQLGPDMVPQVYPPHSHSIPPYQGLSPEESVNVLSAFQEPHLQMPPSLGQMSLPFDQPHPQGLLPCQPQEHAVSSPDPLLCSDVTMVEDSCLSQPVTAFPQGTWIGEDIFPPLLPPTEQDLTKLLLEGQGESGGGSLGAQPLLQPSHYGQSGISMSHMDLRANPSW
# Method in brief: (§3)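 A375 cells exposed to a dose range of inhibitor for 20 h (overnight), up to 50 µM; lysates immunoblotted for phospho-STAT1 Y701, phospho-STAT5 Y694 and phospho-STAT6 Y641, with actin and/or vinculin as loading controls.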
# [9] = target: Signal transducer and activator of transcription 1-alpha/beta (Homo sapiens) (UniProt P42224); assay: Inhibition of STAT1 phosphorylation at Y701 residues in human A-375 cells at 50 uM after 20 hrs by Western blotting analysis; assay type: cell-based; method in brief: as §3
# Chain of Signal transducer and activator of transcription 1-alpha/beta (Homo sapiens) (P42224 whole entry): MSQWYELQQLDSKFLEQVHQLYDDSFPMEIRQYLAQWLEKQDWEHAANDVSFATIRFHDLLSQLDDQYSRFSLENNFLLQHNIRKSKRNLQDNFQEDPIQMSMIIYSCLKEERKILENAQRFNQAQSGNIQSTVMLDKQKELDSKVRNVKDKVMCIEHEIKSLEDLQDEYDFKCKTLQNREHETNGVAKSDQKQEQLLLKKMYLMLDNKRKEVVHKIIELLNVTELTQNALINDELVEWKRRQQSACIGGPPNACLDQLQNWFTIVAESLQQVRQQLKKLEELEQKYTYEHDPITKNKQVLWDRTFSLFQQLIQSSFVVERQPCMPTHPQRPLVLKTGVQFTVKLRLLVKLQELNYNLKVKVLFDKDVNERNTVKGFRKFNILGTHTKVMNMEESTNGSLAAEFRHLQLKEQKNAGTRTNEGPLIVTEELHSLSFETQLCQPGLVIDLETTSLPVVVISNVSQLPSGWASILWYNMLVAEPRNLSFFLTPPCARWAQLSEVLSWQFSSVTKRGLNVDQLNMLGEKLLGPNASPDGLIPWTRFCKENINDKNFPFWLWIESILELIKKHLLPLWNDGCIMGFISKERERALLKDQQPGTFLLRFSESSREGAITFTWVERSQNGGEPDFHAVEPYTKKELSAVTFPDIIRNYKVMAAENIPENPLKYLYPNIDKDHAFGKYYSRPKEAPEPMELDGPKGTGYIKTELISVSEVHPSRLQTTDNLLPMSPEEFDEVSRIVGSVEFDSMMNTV
# A-375 [10] = assay: Cell cycle arrest in human A-375 cells assessed as accumulation at S-phase at 25 uM measured after 24 hrs by […] (reference value: 33.6 to 33.7%); assay type: functional
# A-375 [11] = assay: Cell cycle arrest in human A-375 cells assessed as increase in accumulation at G1-phase measured after 24 hrs by […]; assay type: functional, cell-based; settings: dose 10-25 µM
# A-375 [12] = assay: Cell cycle arrest in human A-375 cells assessed as accumulation at G2-phase at 10 uM measured after 24 hrs by […] (reference value: 9.14 to 10.5%); assay type: functional
# [13] = target: Tyrosine-protein kinase JAK2 (Homo sapiens) (UniProt O60674); assay: Inhibition of JAK2 phosphorylation in human A-375 cells at 5 to 50 uM after 12 hrs by Western blotting analysis; assay type: cell-based; settings: dose 5-50 µM
# Chain of Tyrosine-protein kinase JAK2 (Homo sapiens) (O60674 whole entry): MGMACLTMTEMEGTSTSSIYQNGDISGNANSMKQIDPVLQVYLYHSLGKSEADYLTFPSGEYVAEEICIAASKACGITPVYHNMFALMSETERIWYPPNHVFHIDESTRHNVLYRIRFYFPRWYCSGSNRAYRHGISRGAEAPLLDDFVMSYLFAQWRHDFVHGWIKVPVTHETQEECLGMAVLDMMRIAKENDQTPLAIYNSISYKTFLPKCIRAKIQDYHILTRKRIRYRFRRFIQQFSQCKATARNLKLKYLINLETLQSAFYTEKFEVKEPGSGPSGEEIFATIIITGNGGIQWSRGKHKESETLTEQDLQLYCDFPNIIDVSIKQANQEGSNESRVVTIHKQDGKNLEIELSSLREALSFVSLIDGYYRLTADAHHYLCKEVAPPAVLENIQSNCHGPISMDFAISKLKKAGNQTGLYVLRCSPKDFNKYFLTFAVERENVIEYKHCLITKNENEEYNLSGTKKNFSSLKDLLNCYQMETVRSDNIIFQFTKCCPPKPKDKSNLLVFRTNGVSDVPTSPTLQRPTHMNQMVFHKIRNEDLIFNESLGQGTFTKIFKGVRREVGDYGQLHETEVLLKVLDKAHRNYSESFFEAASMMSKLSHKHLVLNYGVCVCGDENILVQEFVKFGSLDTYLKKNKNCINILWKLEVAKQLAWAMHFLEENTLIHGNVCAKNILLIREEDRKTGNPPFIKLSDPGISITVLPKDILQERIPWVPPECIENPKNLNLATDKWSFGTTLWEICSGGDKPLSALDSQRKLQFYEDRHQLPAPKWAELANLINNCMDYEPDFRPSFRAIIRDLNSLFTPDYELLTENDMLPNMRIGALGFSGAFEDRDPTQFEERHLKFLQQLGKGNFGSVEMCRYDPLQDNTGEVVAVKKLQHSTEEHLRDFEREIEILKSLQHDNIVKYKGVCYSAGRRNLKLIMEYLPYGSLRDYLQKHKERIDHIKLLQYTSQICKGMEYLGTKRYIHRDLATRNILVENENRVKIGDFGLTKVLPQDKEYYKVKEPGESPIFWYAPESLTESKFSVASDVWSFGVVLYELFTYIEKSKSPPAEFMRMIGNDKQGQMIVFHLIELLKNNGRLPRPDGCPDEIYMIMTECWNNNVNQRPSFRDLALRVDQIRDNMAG
# Method in brief: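 A375 cells were treated with 0, 5, 10 or 25 µM overnight (methods state 12 h) in RPMI-1640 with Glutamax. Lysates (60 µg protein) were run on 10% SDS-PAGE and immunoblotted for phospho-JAK2 or phospho-ERK1/2, with actin and/or vinculin as loading controls; performed twice.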
# A-375 [14] = assay: Cell cycle arrest in human A-375 cells assessed as accumulation at G1-phase at 10 uM measured after 24 hrs by […] (reference value: 55.5 to 56.2%); assay type: functional
# A-375 [15] = assay: Inhibition of colony formation in human A-375 cells measured over 10 days by crystal violet staining based assay; assay type: functional, cell-based; settings: dose 0.1-10 µM, time 10.0 day
# Method in brief: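 A375 cells seeded at 2500/well in RPMI with 5% FBS, settled overnight, then given a dose series and grown 14 days (10 days in the results text). Fixed in 4% paraformaldehyde for 15 min, stained with 0.2% crystal violet in 20% methanol for 10 min, washed and imaged. Experiment run twice.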
# A-375 [16] = assay: Up regulation of p27kip1 expression in human A-375 cells measured after 24 hrs by Western blot analysis; assay type: functional, cell-based; settings: dose 5-50 µM
# Method in brief: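 A375 cells treated overnight (same as cell-cycle treatment, 24 h) with different doses, then lysed and immunoblotted for p27kip1, PAX3 and Cyclin D1.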
# [17] = Antiproliferative activity against human SB-590885-sensitive MEL1617 cells assessed as reduction in cell viability measured after 48 hrs by MTS assay; assay type: functional, cell-based; settings: MEL1617, 48 h; method in brief: as §2
# [18] = target: T1, Signal transducer and activator of transcription 3; assay: Inhibition of STAT3 phosphorylation at Y705 residue in human SB-590885-resistant MEL1617 cells at 10 to 25 uM measured after 12 hrs by Western blot analysis; assay type: cell-based; settings: dose 10-25 µM; method in brief: as §1
# [19] = target: T1, Signal transducer and activator of transcription 3; assay: Inhibition of STAT3 phosphorylation at S727 residue in human SB-590885-sensitive 451Lu cells measured after 12 hrs by Western blot analysis; settings: dose 10-25 µM; method in brief: as §1
# LOX IMVI = assay: Anticancer activity against human LOX IMVI cells assessed as cell growth inhibition at 10 uM measured after 48 hrs by SRB assay relative to control; assay type: functional; settings: read-out: GI
# Method in brief: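 NCI 60-cell-line screen. Cells in RPMI with 5% FBS were plated at 5,000–40,000 cells/well by doubling time and preincubated 24 h at 37 °C. Compound was added at a single 10 µM for 48 h, then cells were fixed with cold TCA (10% final) and stained with 0.4% SRB. Absorbance at 515 nm gave percent growth versus untreated control and time-zero cells.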
# A-375 [20] = assay: Cell cycle arrest in human A-375 cells assessed as accumulation at G1-phase at 25 uM measured after 24 hrs by […] (reference value: 55.5 to 56.2%); assay type: functional
# [21] = Antiproliferative activity against human SB-590885-resistant MEL1617 cells assessed as reduction in cell viability measured after 48 hrs by MTS assay; assay type: functional, cell-based; settings: Homo sapiens, MEL1617, 48 h; read-out: IC50; method in brief: as §2
SMILES,Activity (A-375 [1]),IC50 (HFF),inhibition [2],inhibition [3],inhibition [4],Drug metabolism [5],IC50 (A-375 [6]),IC50 [7],inhibition [8],inhibition [9],Activity (A-375 [10]),Activity (A-375 [11]),Activity (A-375 [12]),inhibition [13],Activity (A-375 [14]),inhibition (A-375 [15]),Activity (A-375 [16]),IC50 [17],inhibition [18],inhibition [19],other results
C=CCn1c(SCC(=O)Nc2ccc(/C(C)=N\O)cc2)nnc1-c1cc(-c2ccc(Cl)cc2)nc2ccccc12,15.7%,200 µM,Dose-dependent effect,Dose-dependent effect,inactive,15%,1.9 µM,11.3 µM,inactive,inactive,21.4%,Dose-dependent effect,14.9%,inactive,56.7%,Dose-dependent effect,Dose-dependent effect,46.1 µM,Active,Dose-dependent effect,inhibition of growth at 10 µM (LOX IMVI): 100%; Activity (A-375 [20]): 61.1%; IC50 [21]: 54.1 µM
C=CCn1c(SCC(=O)Nc2ccc(/C(C)=N\O)cc2)nnc1-c1cc(-c2ccccc2)nc2ccccc12,11.2%,54.4 µM,Dose-dependent effect,Dose-dependent effect,inactive,15%,7.7 µM,1.77 µM,inactive,inactive,12.3%,Dose-dependent effect,14.9%,inactive,63%,Dose-dependent effect,Dose-dependent effect,8.4 µM,Active,Dose-dependent effect,inhibition of growth at 10 µM (LOX IMVI): 76%; Activity (A-375 [20]): 75.4%; IC50 [21]: 10.8 µM
